What is called IC50 is the concentration at which inhibition is half-maximal.

Where only a bound is given, the exact number is not on record here.

The source of these data is ChEMBL document CHEMBL3390837, “Bridged tetrahydroisoquinolines as selective NADPH oxidase 2 (Nox2) inhibitors” (Medchemcomm, 2013).

For one series, the target named is T1, NADPH oxidase 2 (Homo sapiens, UniProt P04839).
T1 sequence (P04839 whole entry): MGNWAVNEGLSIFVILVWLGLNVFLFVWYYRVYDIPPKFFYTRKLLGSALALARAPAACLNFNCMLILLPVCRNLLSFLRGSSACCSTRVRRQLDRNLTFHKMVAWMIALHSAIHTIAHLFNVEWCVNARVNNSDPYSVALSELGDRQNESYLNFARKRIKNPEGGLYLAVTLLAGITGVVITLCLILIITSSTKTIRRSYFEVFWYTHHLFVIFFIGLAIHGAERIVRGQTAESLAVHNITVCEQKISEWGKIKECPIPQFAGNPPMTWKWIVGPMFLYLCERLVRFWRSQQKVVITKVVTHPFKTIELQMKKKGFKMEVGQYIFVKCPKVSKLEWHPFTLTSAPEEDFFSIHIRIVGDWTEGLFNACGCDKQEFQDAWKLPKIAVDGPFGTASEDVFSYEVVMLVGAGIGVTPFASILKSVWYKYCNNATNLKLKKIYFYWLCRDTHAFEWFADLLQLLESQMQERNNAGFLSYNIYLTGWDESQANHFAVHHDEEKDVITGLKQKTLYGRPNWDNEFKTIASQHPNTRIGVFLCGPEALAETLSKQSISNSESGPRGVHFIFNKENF
Kind of series: Inhibition of full length human NOX2 transfected in COS 22 cells assessed as inhibition of Phorbol 12-myristate 13-acetate-stimulated ROS generation by chemiluminescence assay. Format: cell-based. The following applies: read-out: IC50. The procedure, abridged:
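COS-Nox2 (COS-7 stably expressing human p22phox, Nox2, p47phox, p67phox) plated in OPTIMEM at 2.5 x 10³ cells/well; 10 min at 37 °C in PBS with L-012, then stimulated with 5 µM PMA; luminescence followed over time; superoxide specificity checked with SOD 150 U/mL. IC50 by three-parameter non-linear fit, Hill slope 1, top/bottom fixed 100/0.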
For the molecule `C=C(C)C[C@H]1[C@H]2c3c(Br)cccc3[C@H](CC2(C)C)N1CCCCC` (racemic), the IC50 was found to be 20 µM.
Take `C=C(C)C[C@H]1[C@H]2c3c(Br)cccc3[C@H](CC2(C)C)N1S(C)(=O)=O` (racemic): the half-maximal inhibitory concentration (IC50) was > 100 µM.
Same read-out and setting: under `C=C(C)C[C@H]1[C@H]2c3c(Br)cccc3[C@H](CC2(C)C)N1Cc1cc(C)on1` (racemic) stands 48 µM; under `C=C(C)C[C@H]1[C@H]2c3c(Br)cccc3[C@H](CC2(C)C)N1Cc1c[nH]c2ccccc12` (racemic), > 100 µM.
As for `C=C(C)C[C@H]1[C@H]2c3c(Br)cccc3[C@H](CC2(C)C)N1Cc1ccc2c(c1)OCO2` (racemic), the 50% inhibitory concentration (IC50) amounted to 88 µM.
Still for that read-out and setting: the value for `C=C(C)C[C@H]1[C@H]2c3c(Br)cccc3[C@H](CC2(C)C)N1Cc1ccnc2ccccc12` (racemic) was > 100 µM.

The next series deals with T1, NADPH oxidase 2. Kind of series: Inhibition of full length human NOX2 transfected in COS 22 cells assessed as inhibition of Phorbol 12-myristate 13-acetate-stimulated ROS generation by measuring H2O2 production by fluorescence assay in presence of superoxide dismutase. Format: cell-based. The following applies: read-out: IC50. The procedure, abridged: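 Intact COS-Nox2 cells in Hepes pH 7.4 buffer with 0.1 mM Amplex Red, 0.32 U/ml HRP and 150 U/mL SOD, drug 15 min at 37 °C; started with 5 µM PMA; fluorescence monitored 1 h at 37 °C; rate as RFU/min minus unstimulated cells; % of vehicle control.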
Take `C=C(C)C[C@H]1[C@H]2c3c(Br)cccc3[C@H](CC2(C)C)N1CCCCC` (racemic): the half-inhibitory concentration (IC50) worked out at 20 µM.
The same measure, in the same setting: under `C=C(C)C[C@H]1[C@H]2c3c(Br)cccc3[C@H](CC2(C)C)N1S(C)(=O)=O` (racemic) stands 27 µM; under `C=C(C)C[C@H]1[C@H]2c3c(Br)cccc3[C@H](CC2(C)C)N1Cc1cc(C)on1` (racemic), 12 µM.
The same measure, in the same setting: the value for `C=C(C)C[C@H]1[C@H]2c3c(Br)cccc3[C@H](CC2(C)C)N1Cc1c[nH]c2ccccc12` (racemic) was > 100 µM; that for `C=C(C)C[C@H]1[C@H]2c3c(Br)cccc3[C@H](CC2(C)C)N1Cc1ccc2c(c1)OCO2` (racemic) was 40 µM.
The same measure, in the same setting: under `C=C(C)C[C@H]1[C@H]2c3c(Br)cccc3[C@H](CC2(C)C)N1Cc1ccnc2ccccc12` (racemic) stands > 100 µM.

Another series has as its target T2, NADPH oxidase 5 (Homo sapiens, UniProt Q96PH1).
T2 sequence (Q96PH1 whole entry): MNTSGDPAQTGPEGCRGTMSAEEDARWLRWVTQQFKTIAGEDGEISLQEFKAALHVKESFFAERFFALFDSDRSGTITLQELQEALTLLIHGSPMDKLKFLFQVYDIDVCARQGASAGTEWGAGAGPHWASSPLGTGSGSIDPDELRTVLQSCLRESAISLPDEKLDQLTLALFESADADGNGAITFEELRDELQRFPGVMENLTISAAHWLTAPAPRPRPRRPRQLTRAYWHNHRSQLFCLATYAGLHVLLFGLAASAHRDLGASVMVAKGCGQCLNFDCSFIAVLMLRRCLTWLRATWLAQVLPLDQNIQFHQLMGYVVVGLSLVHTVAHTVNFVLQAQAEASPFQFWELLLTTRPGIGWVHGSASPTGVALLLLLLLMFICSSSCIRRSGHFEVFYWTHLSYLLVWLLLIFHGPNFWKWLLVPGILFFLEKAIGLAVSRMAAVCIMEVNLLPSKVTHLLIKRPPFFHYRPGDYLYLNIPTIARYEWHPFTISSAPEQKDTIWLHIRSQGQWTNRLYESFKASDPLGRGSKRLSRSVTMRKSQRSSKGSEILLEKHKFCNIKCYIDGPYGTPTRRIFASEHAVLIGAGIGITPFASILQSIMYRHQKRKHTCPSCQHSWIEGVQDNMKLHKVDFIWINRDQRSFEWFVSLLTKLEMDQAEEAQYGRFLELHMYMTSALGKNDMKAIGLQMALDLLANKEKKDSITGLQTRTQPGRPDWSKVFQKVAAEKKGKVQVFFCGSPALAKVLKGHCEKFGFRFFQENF
Kind of series: Inhibition of full length human NOX5 transfected in HEK cells assessed as inhibition of ionomycin-stimulated ROS generation by chemiluminescence assay. Format: cell-based, HEK293.
Details: not given; call rule not given here
The method in brief: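 HEK-Nox5 cells at 5 × 10⁴ cells/well in OPTIMEM, 10 min at 37 °C in PBS with L-012, then stimulated with 1 µM PMA/0.1 µM ionomycin; luminescence over time; SOD 150 U/mL used to confirm superoxide specificity. IC50 by three-parameter fit, Hill slope 1, top/bottom fixed 100/0.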
`C=C(C)C[C@H]1[C@H]2c3c(Br)cccc3[C@H](CC2(C)C)N1CCCCC` (racemic): the IC50 is > 100 µM.
As to `C=C(C)C[C@H]1[C@H]2c3c(Br)cccc3[C@H](CC2(C)C)N1S(C)(=O)=O` (racemic), the IC50 is > 100 µM.
The same measure, in the same setting: under `C=C(C)C[C@H]1[C@H]2c3c(Br)cccc3[C@H](CC2(C)C)N1Cc1cc(C)on1` (racemic) stands 31 µM; under `C=C(C)C[C@H]1[C@H]2c3c(Br)cccc3[C@H](CC2(C)C)N1Cc1c[nH]c2ccccc12` (racemic), > 100 µM.
`C=C(C)C[C@H]1[C@H]2c3c(Br)cccc3[C@H](CC2(C)C)N1Cc1ccc2c(c1)OCO2` (racemic): the IC50 was > 100 µM.
Same read-out and setting: the value for `C=C(C)C[C@H]1[C@H]2c3c(Br)cccc3[C@H](CC2(C)C)N1Cc1ccnc2ccccc12` (racemic) was > 100 µM.

Another series deals with Xanthine dehydrogenase/oxidase (Bos taurus, UniProt P80457). Kind of series: Inhibition of bovine milk xanthine oxidase assessed as hypoxanthine-stimulated ROS generation by measuring H2O2 production at 25 to 50 uM by fluorescence assay. The following applies: cattle.
Xanthine dehydrogenase/oxidase, sequence (P80457 whole entry): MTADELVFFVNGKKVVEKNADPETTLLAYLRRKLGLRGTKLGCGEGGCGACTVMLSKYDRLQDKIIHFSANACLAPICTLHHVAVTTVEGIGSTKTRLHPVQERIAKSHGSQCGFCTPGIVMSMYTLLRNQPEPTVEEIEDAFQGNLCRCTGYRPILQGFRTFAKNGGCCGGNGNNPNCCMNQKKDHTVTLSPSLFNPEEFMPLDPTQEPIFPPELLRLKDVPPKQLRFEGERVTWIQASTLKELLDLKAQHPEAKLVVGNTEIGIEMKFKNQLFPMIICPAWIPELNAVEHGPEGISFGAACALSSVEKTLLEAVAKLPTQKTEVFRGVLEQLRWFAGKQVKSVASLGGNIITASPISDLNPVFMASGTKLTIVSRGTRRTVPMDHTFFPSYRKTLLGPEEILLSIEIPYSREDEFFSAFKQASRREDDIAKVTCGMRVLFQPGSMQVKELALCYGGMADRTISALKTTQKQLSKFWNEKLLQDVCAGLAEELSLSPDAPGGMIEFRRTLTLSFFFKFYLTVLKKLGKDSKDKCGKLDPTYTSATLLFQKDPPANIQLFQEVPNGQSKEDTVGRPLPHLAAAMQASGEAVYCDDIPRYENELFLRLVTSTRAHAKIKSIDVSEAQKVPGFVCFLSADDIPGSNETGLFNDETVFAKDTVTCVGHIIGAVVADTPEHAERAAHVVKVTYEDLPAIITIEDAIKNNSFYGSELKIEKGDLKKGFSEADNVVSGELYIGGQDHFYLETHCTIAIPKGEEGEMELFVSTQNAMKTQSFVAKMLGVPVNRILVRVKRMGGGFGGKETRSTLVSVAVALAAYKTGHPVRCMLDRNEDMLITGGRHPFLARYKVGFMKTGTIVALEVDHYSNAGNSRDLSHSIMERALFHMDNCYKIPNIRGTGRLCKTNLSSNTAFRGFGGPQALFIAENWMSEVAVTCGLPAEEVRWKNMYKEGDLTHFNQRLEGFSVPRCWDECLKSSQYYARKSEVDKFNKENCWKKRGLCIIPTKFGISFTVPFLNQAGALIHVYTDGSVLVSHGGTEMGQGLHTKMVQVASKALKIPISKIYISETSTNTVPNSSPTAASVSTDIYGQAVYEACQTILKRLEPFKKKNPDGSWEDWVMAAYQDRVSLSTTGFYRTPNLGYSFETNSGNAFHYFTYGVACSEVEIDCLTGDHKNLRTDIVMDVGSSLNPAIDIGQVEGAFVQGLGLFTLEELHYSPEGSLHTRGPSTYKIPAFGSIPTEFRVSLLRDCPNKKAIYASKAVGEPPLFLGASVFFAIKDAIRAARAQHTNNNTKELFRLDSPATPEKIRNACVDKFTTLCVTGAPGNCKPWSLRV
Consider `[Cl-].c1ccc2c(c1)[I+]c1ccccc1-2` [DIPHENYLENEIODONIUM CHLORIDE], for which the “inhibition (INH)” value was “Not Active”.
On the same count and under the same terms, the value for `C=C(C)C[C@H]1[C@H]2c3c(Br)cccc3[C@H](CC2(C)C)N1CCCCC` (racemic) was “Not Active”.
The same measure, in the same setting: under `C=C(C)C[C@H]1[C@H]2c3c(Br)cccc3[C@H](CC2(C)C)N1S(C)(=O)=O` (racemic) stands “Not Active”.
Still for that read-out and setting: the value for `C=C(C)C[C@H]1[C@H]2c3c(Br)cccc3[C@H](CC2(C)C)N1Cc1cc(C)on1` (racemic) was “Not Active”.
As to `C=C(C)C[C@H]1[C@H]2c3c(Br)cccc3[C@H](CC2(C)C)N1Cc1c[nH]c2ccccc12` (racemic), the “inhibition (INH)” value is on record as “Not Active”.
The same measure, in the same setting: the value for `C=C(C)C[C@H]1[C@H]2c3c(Br)cccc3[C@H](CC2(C)C)N1Cc1ccc2c(c1)OCO2` (racemic) was “Not Active”; that for `C=C(C)C[C@H]1[C@H]2c3c(Br)cccc3[C@H](CC2(C)C)N1Cc1ccnc2ccccc12` (racemic) was “Not Active”.

The target of a further series is T3, NADPH oxidase 1 (Homo sapiens, UniProt Q9Y5S8).
T3 sequence (Q9Y5S8 whole entry): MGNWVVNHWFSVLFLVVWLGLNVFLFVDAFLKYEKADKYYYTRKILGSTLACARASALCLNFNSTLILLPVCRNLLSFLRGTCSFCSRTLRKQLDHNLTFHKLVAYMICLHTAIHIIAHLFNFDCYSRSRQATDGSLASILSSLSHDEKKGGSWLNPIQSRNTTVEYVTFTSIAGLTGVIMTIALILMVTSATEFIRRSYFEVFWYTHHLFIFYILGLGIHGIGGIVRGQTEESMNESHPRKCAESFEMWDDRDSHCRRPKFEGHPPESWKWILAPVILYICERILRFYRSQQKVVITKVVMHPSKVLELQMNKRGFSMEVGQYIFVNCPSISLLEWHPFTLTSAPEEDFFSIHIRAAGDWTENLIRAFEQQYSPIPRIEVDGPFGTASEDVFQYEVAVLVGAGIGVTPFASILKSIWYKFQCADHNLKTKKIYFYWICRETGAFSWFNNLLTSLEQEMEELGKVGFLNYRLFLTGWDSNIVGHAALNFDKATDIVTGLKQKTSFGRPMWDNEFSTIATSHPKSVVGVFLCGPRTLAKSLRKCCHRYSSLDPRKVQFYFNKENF
Kind of series: Inhibition of full length human NOX1 transfected in COS 22 cells assessed as inhibition of constitutive ROS generation by chemiluminescence assay. As to conditions: cos 22.
Take `C=C(C)C[C@H]1[C@H]2c3c(Br)cccc3[C@H](CC2(C)C)N1S(C)(=O)=O` (racemic): the IC50 result is “Not Active”.

Still in this series, the particulars now being: read-out: IC50.
As for `C=C(C)C[C@H]1[C@H]2c3c(Br)cccc3[C@H](CC2(C)C)N1CCCCC` (racemic), the half-maximal inhibitory concentration (IC50) was > 100 µM.
On the same count and under the same terms, under `C=C(C)C[C@H]1[C@H]2c3c(Br)cccc3[C@H](CC2(C)C)N1Cc1cc(C)on1` (racemic) stands > 100 µM; under `C=C(C)C[C@H]1[C@H]2c3c(Br)cccc3[C@H](CC2(C)C)N1Cc1c[nH]c2ccccc12` (racemic), > 100 µM.
As for `C=C(C)C[C@H]1[C@H]2c3c(Br)cccc3[C@H](CC2(C)C)N1Cc1ccc2c(c1)OCO2` (racemic), the IC50 is > 100 µM.
The same measure, in the same setting: under `C=C(C)C[C@H]1[C@H]2c3c(Br)cccc3[C@H](CC2(C)C)N1Cc1ccnc2ccccc12` (racemic) stands > 100 µM.

The target of the next series is T4, NADPH oxidase 4 (Homo sapiens, UniProt Q9NPH5).
T4 sequence (Q9NPH5 whole entry): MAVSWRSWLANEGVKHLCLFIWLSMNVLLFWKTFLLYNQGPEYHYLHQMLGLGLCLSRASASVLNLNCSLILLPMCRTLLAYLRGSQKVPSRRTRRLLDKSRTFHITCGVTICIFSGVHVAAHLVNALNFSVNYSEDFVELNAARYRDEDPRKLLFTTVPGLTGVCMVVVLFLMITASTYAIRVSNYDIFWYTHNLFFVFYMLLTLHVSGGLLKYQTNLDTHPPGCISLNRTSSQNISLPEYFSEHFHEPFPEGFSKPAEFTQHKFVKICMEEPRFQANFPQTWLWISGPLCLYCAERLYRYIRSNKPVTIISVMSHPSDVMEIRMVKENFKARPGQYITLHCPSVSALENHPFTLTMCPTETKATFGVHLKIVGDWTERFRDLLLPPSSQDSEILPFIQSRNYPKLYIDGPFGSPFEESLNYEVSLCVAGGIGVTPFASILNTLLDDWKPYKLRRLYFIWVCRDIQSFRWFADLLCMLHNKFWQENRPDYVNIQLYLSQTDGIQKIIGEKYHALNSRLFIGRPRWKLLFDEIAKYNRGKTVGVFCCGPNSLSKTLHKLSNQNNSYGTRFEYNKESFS
Kind of series: Inhibition of full length human NOX4 transfected in COS 22 cells assessed as inhibition of ROS generation by measuring H2O2 production by fluorescence assay. The following applies: cos 22.
`C=C(C)C[C@H]1[C@H]2c3c(Br)cccc3[C@H](CC2(C)C)N1Cc1c[nH]c2ccccc12` (racemic): the half-maximal inhibitory concentration (IC50) result is recorded as “Not Active”.
On the same count and under the same terms, under `C=C(C)C[C@H]1[C@H]2c3c(Br)cccc3[C@H](CC2(C)C)N1Cc1ccnc2ccccc12` (racemic) stands “Not Active”.

Still in this series, the particulars now being: read-out: IC50.
For `C=C(C)C[C@H]1[C@H]2c3c(Br)cccc3[C@H](CC2(C)C)N1CCCCC` (racemic), the IC50 is > 100 µM.
Same read-out and setting: under `C=C(C)C[C@H]1[C@H]2c3c(Br)cccc3[C@H](CC2(C)C)N1S(C)(=O)=O` (racemic) stands > 100 µM.
Same read-out and setting: under `C=C(C)C[C@H]1[C@H]2c3c(Br)cccc3[C@H](CC2(C)C)N1Cc1cc(C)on1` (racemic) stands > 100 µM; under `C=C(C)C[C@H]1[C@H]2c3c(Br)cccc3[C@H](CC2(C)C)N1Cc1ccc2c(c1)OCO2` (racemic), > 100 µM.
